Results filed as inconclusive are left out.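 The calls were made as follows, unless noted: active = RAM network inhibition above 8.4% in each of two replicates, 3 SD over the compound average; inconclusive = above 8.4% inhibition in only one replicate; inactive = 8.4% inhibition or less in each replicate.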
Legend:
[1] = OD615 S. cerevisiae growth inhibition, permissive medium, pilot counter-assay, permissive growth control for S. cerevisiae lifespan shortening project (AID 705;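 active = growth inhibition above 25% in both replicates, a cutoff set 3 SD above the mean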); settings: OD615, 24 h, at 10 µM, stronger effect = higher value
Summary of the method: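 Material: engineered DeaD yeast; compound dosing: one dose 10 µM, DMSO 0.25% final; measure: yeast growth inhibition indicated by reduced 24 h OD615; detection: OD615 turbidity read; incubation: cells pre-grown 4 h, then 24 h compound exposure, 30 °C humidified; medium: permissive synthetic complete medium with raffinose and galactose carbon sources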

[2] = Restrictive medium S. cerevisiae growth inhibition, OD615, pilot screen of yeast lifespan reduction project, restrictive growth control (AID 706;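 active = growth inhibition above a set limit, 3 SD over mean compound inhibition, in both replicates, cut at about 43% in these data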;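 also: modified DeaD lifespan yeast strain shifted to restrictive glucose medium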); settings: OD615, 48 h, at 10 µM, stronger effect = higher value
Summary of the method: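 material = engineered S. cerevisiae DeaD strain | medium = glucose-based CSMM-D restrictive medium | times = 4 h pre-incubation, 48 h exposure at 30 °C | technique = OD615 absorbance reading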

[3] = viability gain of MRP-1-high H69AR cells under doxorubicin, pilot screen, MRP-1 activator project, CellTiter-Glo, duplicate (AID 807;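 active = viability increase at or above a cutoff of the median across tested compounds plus 3 SD, cut at about 8.5% in these data, passing the limit was not always enough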;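 also: compound pretreatment 18-22 h then 72 h combined with doxorubicin; 0% = doxorubicin alone and 100% = vehicle without doxorubicin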); settings: H69AR viability with doxorubicin, CellTiter-Glo luminescence; at 10 µM; stronger effect = higher value
[4] = growth suppression of beta-catenin knockout HCT116, pilot screen, human colon tumor cells (AID 823;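 active = cell viability at or below a set limit in both duplicate runs, the limit being the all-compound median minus 4 SD, cut at about 23% in these data, passing the limit was not always enough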;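 also: 0% = wells killed by 20 µM Hyamine and 100% = untreated DMSO cell wells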); settings: CellTiter-Glo, 60 h, at 10 µM, stronger effect = lower value
[5] = growth suppression of PTEN-deleted HCT116, pilot screen, cell-based, HCT116 clonal line, CellTiter-Glo (AID 824;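 active = viability at or below 27.92% in each of two runs, the all-compound median minus 4 SD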;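 also: 0% = 20 µM Hyamine control and 100% = vehicle cell control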); settings: 60 h, at 10 µM, stronger effect = lower value
[6] = inhibitors of the yeast RAM network, pilot screen, dse1pr::URA3 reporter, 5-FOA selection (AID 869;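 active = inhibition over a set limit, the all-compound mean plus 3 SD, in both replicate runs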;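 also: 0% = DMSO wells with no growth and 100% = 10 µM 1-NA-PP1 with full growth; RAM network block rescues cells from 5-FOA so hits raise OD615 growth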); settings: S. cerevisiae dse1pr::URA3 5-FOA growth, OD615, 2 d; at 10 µM; stronger effect = higher value; strain carries analog-sensitive mutant Cbk1 kinase
[7] = RAM signaling pathway blockade in yeast – S. cerevisiae, Pdr1DBD-CYC8 efflux-inhibited sensitized strain, primary screen (AID 1298);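 also: 0% = DMSO untreated cells without growth and 100% = 10 µM 1-NA-PP1 full growth; higher means more yeast growth rescued from 5-FOA killing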; settings: S. cerevisiae cbk1-as DSE1-URA3 strain, 5-FOA growth OD615, 2 d; at 50 µM; stronger effect = higher value

Cc1ccc(/C(O)=C2/C(=O)C(=O)N(CCN3CCOCC3)C2c2cccnc2)cc1 (stereo not drawn)
inactive: growth inhibition [1] 6.32% | growth inhibition [2] 4.34% | viability increase [3] 0.49% | viability [4] 93.5% | viability [5] 102% | inhibition [6] -0.11% | RAM network inhibition [7] 0.7%

Cc1ccc(NS(=O)(=O)c2cc(C(=O)O)ccc2Cl)cc1
inactive: growth inhibition [1] -5.58% | growth inhibition [2] -5.51% | viability increase [3] -1.55% | viability [4] 100% | viability [5] 95.2% | inhibition [6] 1.16% | RAM network inhibition [7] 7.99%

Cn1c(=NC(=O)C2CC2)sc2cccc(F)c21
inactive: growth inhibition [1] -10.3% | growth inhibition [2] 8.25% | viability increase [3] -4.82% | viability [4] 88.3% | viability [5] 89% | inhibition [6] 0.96% | RAM network inhibition [7] 6.98%

Cc1ccc(S(=O)(=O)N2CCCC(C(=O)N(Cc3cccs3)C3CC3)C2)cc1 (stereo not drawn)
inactive: growth inhibition [1] -7.06% | growth inhibition [2] -14.9% | viability increase [3] -0.66% | viability [4] 61.3% | viability [5] 71.5% | inhibition [6] 0.39% | RAM network inhibition [7] 7.4%

CCN1CCN(C(=O)Cn2ncc3c2-c2ccccc2OC3)CC1
inactive: growth inhibition [1] 0.755% | growth inhibition [2] 0.8% | viability increase [3] -1.74% | viability [4] 106% | viability [5] 99.9% | inhibition [6] 1.14% | RAM network inhibition [7] 2.81%

COc1ccc2c(=O)c(N3C(=O)c4ccccc4C3=O)c(C)oc2c1
inactive: growth inhibition [1] -11.8% | growth inhibition [2] -0.32% | viability increase [3] -1.12% | viability [4] 94.2% | viability [5] 92.6% | inhibition [6] -0.25% | RAM network inhibition [7] 1.33%

Cc1csc(=N)n1-c1ccc(Cl)cc1
inactive: growth inhibition [1] -6.4% | growth inhibition [2] -7.49% | viability increase [3] 0.86% | viability [4] 82.5% | viability [5] 80.7% | inhibition [6] 1.35% | RAM network inhibition [7] 9.58%

Cc1cc2n(c1)CCn1c(C)ccc1-2
inactive: growth inhibition [1] 18.4% | growth inhibition [2] 14.5% | viability increase [3] -2.98% | viability [4] 97.8% | viability [5] 96.9% | inhibition [6] 1.99% | RAM network inhibition [7] 2.57%

COc1ccc(C)cc1NC(=O)c1cnc2scc(C)n2c1=O
inactive: growth inhibition [1] 9.45% | growth inhibition [2] -0.68% | viability increase [3] -5.49% | viability [4] 87.8% | viability [5] 84.8% | inhibition [6] 3.21% | RAM network inhibition [7] 3.95%

CC(=O)c1cccc(NC(=O)Cn2cc3c(n2)CCCC3)c1
inactive: growth inhibition [1] -3.74% | growth inhibition [2] -0.095% | viability increase [3] -3.04% | viability [4] 97.5% | viability [5] 96.7% | inhibition [6] 0.1% | RAM network inhibition [7] 2.14%

O=C(OCCCCN1C(=O)c2ccccc2C1=O)c1ccc(S(=O)(=O)N2CCCC2)cc1
inactive: growth inhibition [1] -11.7% | growth inhibition [2] -0.405% | viability increase [3] 0.28% | viability [4] 101% | viability [5] 100% | inhibition [6] 1.85% | RAM network inhibition [7] 4.52%

CCn1cc(C(=O)N2CC(C)CC(C)C2)c(=O)c2cc(S(=O)(=O)N(C)C)ccc21 (stereo not drawn)
inactive: growth inhibition [1] 4.35% | growth inhibition [2] 6.52% | viability increase [3] -0.18% | viability [4] 103% | viability [5] 101% | inhibition [6] -0.3% | RAM network inhibition [7] 2.78%

O=C(CN(c1ccc(F)cc1)S(=O)(=O)c1ccc2c(c1)OCCO2)N1CCOCC1
inactive: growth inhibition [1] -3.38% | growth inhibition [2] -12.4% | viability increase [3] -2.08% | viability [4] 107% | viability [5] 104% | inhibition [6] 0.625% | RAM network inhibition [7] 2.45%

CCN1CCN(c2ncnc3c2sc2nc(N4CCOCC4)c4c(c23)CCC4)CC1
inactive: growth inhibition [1] -5.5% | growth inhibition [2] -14.1% | viability increase [3] -4.51% | viability [4] 85.1% | viability [5] 86.3% | inhibition [6] 0.195% | RAM network inhibition [7] 5.27%

Cc1cc(C)nc(/N=C2\NC(=O)CC(C(=O)O)N2CCc2c[nH]c3ccccc23)n1 (stereo not drawn)
inactive: growth inhibition [1] -0.875% | growth inhibition [2] -4.41% | viability increase [3] -2.04% | viability [4] 93.3% | viability [5] 84.1% | inhibition [6] 0.67% | RAM network inhibition [7] -0.83%

CCOCCn1c(COc2ccccc2)nc2ccccc21
inactive: growth inhibition [1] -6.72% | growth inhibition [2] 1.93% | viability increase [3] -2.53% | viability [4] 83.8% | viability [5] 81.9% | inhibition [6] 1.88% | RAM network inhibition [7] 6.89%

O=C(c1ccco1)N1CCN(c2ncccn2)CC1
inactive: growth inhibition [1] -12.9% | growth inhibition [2] -5.72% | viability increase [3] -1.88% | viability [4] 98.9% | viability [5] 96.3% | inhibition [6] 2.97% | RAM network inhibition [7] -0.22%

CCn1cc(SCC(=O)NCc2ccc3c(c2)OCO3)c2ccccc21
inactive: growth inhibition [1] -9.14% | growth inhibition [2] -8.28% | viability increase [3] -1.84% | viability [4] 97.9% | viability [5] 92.7% | inhibition [6] 0.495% | RAM network inhibition [7] 3.73%

CCCN1C(=O)c2cc(C(=O)NCCc3cccc(C)c3)ccc2C1O (stereo not drawn)
inactive: growth inhibition [1] -2.76% | growth inhibition [2] 1.97% | viability increase [3] -3.1% | viability [4] 104% | viability [5] 104% | inhibition [6] 0.08% | RAM network inhibition [7] 1.65%

O=C(CCCn1c(=O)oc2ccccc21)N1CCc2ccccc2C1
inactive: growth inhibition [1] -8.29% | growth inhibition [2] -14.1% | viability increase [3] -4.06% | viability [4] 94.3% | viability [5] 95.2% | inhibition [6] 1.48% | RAM network inhibition [7] 4.82%

O=C(O)CCCC(=O)N1CCc2cc(S(=O)(=O)N3CCc4ccccc43)ccc21
inactive: growth inhibition [1] -2.29% | growth inhibition [2] -2.17% | viability increase [3] -0.98% | viability [4] 90.7% | viability [5] 91.8% | inhibition [6] 1.98% | RAM network inhibition [7] 1.3%

COC(=O)c1c(N)sc(C(C)=O)c1C
inactive: growth inhibition [1] -7.62% | growth inhibition [2] -6.67% | viability increase [3] -2.35% | viability [4] 98.4% | viability [5] 94.8% | inhibition [6] 1.72% | RAM network inhibition [7] 5.34%

Cc1cccc(C2CC(c3ccc(F)cc3)Nc3nc(N)nn32)c1 (stereo not drawn)
inactive: growth inhibition [1] -1.75% | growth inhibition [2] 18.4% | viability increase [3] 0.42% | viability [4] 92.3% | viability [5] 77.1% | inhibition [6] 0.09% | RAM network inhibition [7] 0.31%

CCN(CC)c1ccc(NC(=O)CSc2nc(C)cc(=O)[nH]2)cc1
inactive: growth inhibition [1] -5.01% | growth inhibition [2] 1.71% | viability increase [3] -0.69% | viability [4] 95.7% | viability [5] 95.4% | inhibition [6] 0.125% | RAM network inhibition [7] 5.74%

Source: PubChem BioAssay
